The values that follow come from ChEMBL document CHEMBL3045616, “Synthetic pyrazole derivatives as growth inhibitors of some phytopathogenic fungi” (J Agric Food Chem, 2007).

For test [1], the system named is Globisporangium ultimum. In words: Antifungal activity against logarithmic phase of Pythium ultimum ATCC 58812 assessed as growth inhibition at 50 ug/ml measured at 5 days post-drug treatment. The test is classed as functional. Particulars: ATCC 58812, 120 h, read-out: GI. Summed up:
(§1)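 Log-phase mycelium (from 10 mm stationary-phase disks grown on cellophane over PDA, pH 5.6, 26 ± 1 °C) moved to PDA with compound added from DMSO stock at 45 °C. Final concentrations were 10, 50 or 100 µg mL^-1, with 0.1% DMSO in test and control media. Colony diameter was read daily for 5 days, in triplicate, as % of untreated control.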

Test [2] concerns Pyricularia grisea. In words: microbe, parasite or virus in culture. Particulars: ATCC 64413, 120 h, read-out: GI. The test is classed as functional.
The test system of test [3] is Globisporangium ultimum. Description: Antifungal activity against logarithmic phase of Pythium ultimum ATCC 58812 assessed as growth inhibition at 10 ug/ml measured at 5 days post-drug treatment. The test is classed as functional. Particulars: ATCC 58812, 120 h, read-out: GI. Summed up:
as §1

The test system of test [4] is Globisporangium ultimum. In words: Antifungal activity against logarithmic phase of Pythium ultimum ATCC 58812 assessed as growth inhibition at 100 ug/ml measured at 5 days post-drug treatment. To be noted: ATCC 58812, 120 h, read-out: GI. The class given is functional. Put shortly:
as §1

Test [5] concerns Pyricularia grisea. In words: microbe, parasite or virus in culture. The test is classed as functional. Particulars: ATCC 64413, 120 h, read-out: GI. The source holds these as a separate data set.
For test [6], the system named is Botrytis cinerea. In words: Antifungal activity against logarithmic phase of Botryotinia fuckeliana ATCC 48339 assessed as growth inhibition at 50 ug/ml measured at 5 days post-drug treatment. The class given is functional. To be noted: ATCC 48339, 120 h, read-out: GI. Put shortly:
as §1

In test [7] the test system is Pyricularia grisea. Description: microbe, parasite or virus in culture. Particulars: ATCC 64413, 120 h. The test is classed as functional, organism-based.
Test [8] deals with Botrytis cinerea. In words: Antifungal activity against logarithmic phase of Botryotinia fuckeliana ATCC 48339 assessed as growth inhibition at 100 ug/ml measured at 5 days post-drug treatment. The test is classed as functional. Particulars: ATCC 48339, 120 h, read-out: GI. Put shortly: as §1
Test [9] relates to Botrytis cinerea. Description: Antifungal activity against logarithmic phase of Botryotinia fuckeliana ATCC 48339 assessed as growth inhibition at 10 ug/ml measured at 5 days post-drug treatment. To be noted: ATCC 48339, 120 h, read-out: GI. The class given is functional. Put shortly:
as §1

For test [10], the system named is Pyricularia grisea. Description: microbe, parasite or virus in culture. The class given is functional. Particulars: ATCC 64413, 120 h, read-out: GI. The source holds these as a separate data set.
Test [11] deals with Botrytis cinerea. Description: Antifungal activity against logarithmic phase of Botryotinia fuckeliana ATCC 48339 assessed as growth inhibition measured at 5 days post-drug treatment. The class given is functional, organism-based. Particulars: ATCC 48339, 120 h. Summed up: (§2)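 Log-phase mycelium grown on cellophane over PDA (pH 5.6, 26 ± 1 °C) moved to PDA containing compound at 10, 50 and 100 µg mL^-1 final, with 0.1% DMSO in test and control media. Colony diameter was measured daily for 5 days, in triplicate, relative to untreated controls. IC50 came from curves of activity (%) versus log inhibitor concentration.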

Test [12] can be described thus: In vitro inhibition of basal rate of photosynthetic electron transport (Hill reaction) in active intact chloroplast thylakoid membrane of Spinacia oleracea (spinach) leaves assessed as inhibition of light-driven ferricyanide reduction at 5 uM measured at 24 degC at 30 s intervals for 10 min (reference value: 100 +/-3.1%).
The test system of test [13] is Globisporangium ultimum. In words: Antifungal activity against logarithmic phase of Pythium ultimum Trow ATCC 58812 assessed as growth inhibition measured at 5 days post-drug treatment. To be noted: ATCC 58812, 120 h. The class given is functional, organism-based. Summed up:
as §2

Test [14] is described as follows: Ratio of IC50 for photosynthetic electron transport in active intact chloroplast thylakoid membrane of Spinacea oleracea L. leaves to IC50 for Pythium ultimum ATCC 58812.

pIC50: −log10 of the molar value.

With `CCOC(=O)c1cn[nH]c1NC(=S)Nc1ccccc1Cl`, the inhibition of growth at 50 µg/mL is 68.7% in the test on Globisporangium ultimum [1], 60.9% with Pyricularia grisea [5] and 30.9% in the test with Botrytis cinerea [6]. Moreover, the inhibition of growth at 10 µg/mL in the test on Pyricularia grisea [2] came to 48.7%; in the test on Globisporangium ultimum [3] it was 66.5%; with Botrytis cinerea [9], 4.3%. Further, the inhibition of growth at 100 µg/mL came to 70% in the test on Globisporangium ultimum [4], 36% with Botrytis cinerea [8] and 67% in the test with Pyricularia grisea [10]. Also, the pIC50 in the test with Pyricularia grisea [7] is 4.32.
As for `O=C(Nc1ccccc1)c1ccccc1I` [BENODANIL], in the test with Botrytis cinerea [11], the pIC50 is 4.18. Further, the inhibition of growth at 50 µg/mL in the test with Botrytis cinerea [6] was determined as 91.2%. Further, the inhibition of growth at 100 µg/mL with Botrytis cinerea [8] was 97.6%. Further, the inhibition of growth at 10 µg/mL in the test on Botrytis cinerea [9] was found to be 6.3%.
Consider `CCOC(=O)c1cn[nH]c1NC(=S)Nc1cccc(Cl)c1`, for which the results for the inhibition of growth at 50 µg/mL with Globisporangium ultimum [1], in the test with Pyricularia grisea [5] and in the test on Botrytis cinerea [6] were 38.1%, 18% and 56.8%, respectively. Moreover, in the test on Botrytis cinerea [11], the pIC50 was 4.51. Also, the figures for the inhibition of growth at 10 µg/mL in the test on Pyricularia grisea [2], in the test with Globisporangium ultimum [3] and with Botrytis cinerea [9] were 16.6%, 32.9% and 56%, respectively. The inhibition of growth at 100 µg/mL in the test on Globisporangium ultimum [4] is 60.8%; with Botrytis cinerea [8] it was 76.2%; in the test with Pyricularia grisea [10] it was 26%.
On to `CCOC(=O)c1cn[nH]c1NC(=S)Nc1cccc(C(F)(F)F)c1`, for which the inhibition of growth at 50 µg/mL in the test with Globisporangium ultimum [1] was found to be 24.2%; in the test with Pyricularia grisea [5] it was 46.3%. Besides, the inhibition of growth at 10 µg/mL was found to be 29.4% in the test with Pyricularia grisea [2] and 23% in the test with Globisporangium ultimum [3]. The inhibition of growth at 100 µg/mL in the test on Globisporangium ultimum [4] was found to be 28%; in the test with Botrytis cinerea [8] it was 23.2%; with Pyricularia grisea [10], 51%. The compound also gave a pIC50 in the test with Pyricularia grisea [7] of 3.65.
Regarding `O=c1c2cn[nH]c2[nH]c(=S)n1-c1ccccc1Cl`, in the test on Botrytis cinerea [11], the pIC50 is 4.08. In addition, the inhibition of growth at 50 µg/mL in the test with Botrytis cinerea [6] stood at 63.8%. Besides, in the test on Botrytis cinerea [8], the inhibition of growth at 100 µg/mL stood at 66.2%. Besides, in the test with Botrytis cinerea [9], the inhibition of growth at 10 µg/mL worked out at 40%.
Take `Cc1c(C(=O)O)c(C(=O)NC(C)(C)C)nn1-c1ccc(Cl)cc1`: the inhibition of growth at 50 µg/mL worked out at 69.3% in the test on Globisporangium ultimum [1], 31.5% in the test on Pyricularia grisea [5] and 49.3% in the test with Botrytis cinerea [6]. Further, the inhibition of growth at 10 µg/mL is 20.9% in the test with Pyricularia grisea [2], 47.2% with Globisporangium ultimum [3] and 45.6% in the test on Botrytis cinerea [9]. In addition, the pIC50 in [12] is 3.02; in the test on Globisporangium ultimum [13], 4.42. For the same compound, the values for the inhibition of growth at 100 µg/mL in the test on Globisporangium ultimum [4], in the test with Botrytis cinerea [8] and in the test with Pyricularia grisea [10] were 69.3%, 49.9% and 33.2%, respectively. Besides, in test [14], the Ratio IC50 worked out at 25.
As for `Cc1cccc2sc3nncn3c12` [TRICYCLAZOLE], in the test on Pyricularia grisea [2], the inhibition of growth at 10 µg/mL worked out at 0%. In the test with Pyricularia grisea [5], the inhibition of growth at 50 µg/mL was determined as 24%. The negative logarithm of the IC50 (pIC50) in the test with Pyricularia grisea [7] was 3.32. For the same compound, the inhibition of growth at 100 µg/mL in the test with Pyricularia grisea [10] amounted to 62%.
